In paper PMC4251658 (Biochemistry, 2012):
Several values for one entry are separate records, joined by “and”; a condition that tells them apart may be missing. Equal entries are not always repeated. Where two headings read alike, the source gives them in different places. Marks after values point to notes of the source that are not given here.

Tests used:
PCP hydroxylase [1] = target: T1, PCP hydroxylase (Sphingobium chlorophenolicum, UniProt P42535); type: biochemical; settings: 100 μM substrate, 160 μM NADPH
T1 sequence (P42535 1-538): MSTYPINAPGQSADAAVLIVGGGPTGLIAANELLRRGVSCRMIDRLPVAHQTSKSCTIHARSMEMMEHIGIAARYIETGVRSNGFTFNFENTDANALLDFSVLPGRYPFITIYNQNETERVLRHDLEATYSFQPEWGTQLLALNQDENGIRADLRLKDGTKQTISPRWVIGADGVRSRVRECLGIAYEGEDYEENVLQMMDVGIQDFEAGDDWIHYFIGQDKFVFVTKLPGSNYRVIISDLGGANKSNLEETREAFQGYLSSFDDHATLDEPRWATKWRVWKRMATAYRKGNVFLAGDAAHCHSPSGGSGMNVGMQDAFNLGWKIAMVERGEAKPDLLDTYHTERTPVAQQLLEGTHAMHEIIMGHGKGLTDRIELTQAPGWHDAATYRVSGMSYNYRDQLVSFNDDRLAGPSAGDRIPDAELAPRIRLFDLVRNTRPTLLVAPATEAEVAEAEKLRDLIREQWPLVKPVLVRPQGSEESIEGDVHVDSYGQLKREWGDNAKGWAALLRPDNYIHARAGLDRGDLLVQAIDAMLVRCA

PCP hydroxylase [2] = target: T1, PCP hydroxylase; assay: Hydrogen peroxide assay; type: biochemical; settings: 100 μM substrate, 160 μM NADPH
Procedure, shortened: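 Reaction samples or H2O2 standards were added to freshly prepared reagent (250 μM Fe(II) ammonium sulfate, 25 mM H2SO4, 100 μM xylenol orange, 100 mM sorbitol) and incubated 30–45 min at room temperature. A560 was read against a prior standard curve. Reactions contained substrate or effector (100 μM) and NADPH (160 μM), run in triplicate; average rates came from at least three separate experiments.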

PCP hydroxylase [3] = target: T1, PCP hydroxylase; assay: HPLC analysis of the products formed by PCP hydroxylase; type: biochemical; settings: for TCHQ, reaction components after 1 min incubation at room temperature / TCP, reaction components after 1 min incubation at room temperature / THTH, reaction components after 1 min incubation at room temperature / PCP, reaction components after 1 min incubation at room temperature: reactant 100 μM, PCP hydroxylase 10 μM, NADPH 300 μM
Procedure, shortened: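 His6-tagged enzyme expressed in E. coli M15(pReP4). Substrate (100 μM) in 50 mM potassium phosphate pH 7.5 with 25 μM ascorbate, plus 6 mM β-ME where included to trap TCBQ as THTH. Enzyme (10 μM) and NADPH (300 μM) added as indicated, 1 min at room temperature. Quenched into ethyl acetate with p-nitrophenol internal standard, dried, redissolved in TFA/acetonitrile; HPLC detection at 295, 310 and 350 nm.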

PCP hydroxylase [4] = target: T1, PCP hydroxylase; assay: Determination of dissociation constants by absorbance spectroscopy; type: binding; settings: titration at constant enzyme concentration
PCP hydroxylase [5] = target: T1, PCP hydroxylase; assay: Spectroscopic assays of enzyme activity, steady-state kinetic parameters; type: biochemical; settings: 160 μM NADPH; for kcat for hydroxylation reaction: in the presence of 6 mM β-ME, ambient O2 (apparent)
PCP hydroxylase [6] = settings: cited from earlier work
[7] = phenolic proton, in solution; cited from earlier work
SEC = target: the molecule itself; assay: SEC
[8] = in the presence of 5 mM ascorbate

## Oc1cc(Cl)cc(Cl)c1 [3,5-DCP, 3,5-dichlorophenol]
PCP hydroxylase [1]
  NADPH disappearance: 0.0079 ± 0.0016 s⁻¹
  Product appearance: none
  extent of uncoupling (in words): complete uncoupling
PCP hydroxylase [2]
  H2O2 appearance: 0.0029 ± 0.0006 s⁻¹

## Oc1cc(Cl)c(Cl)c(Cl)c1 [3,4,5-triCP, 3,4,5-trichlorophenol]
PCP hydroxylase [1]
  NADPH disappearance: 0.012 ± 0.001 s⁻¹
  Product appearance: none
  extent of uncoupling (in words): complete uncoupling

## Oc1c(Cl)cc(Cl)cc1Cl [2,4,6-triCP, 2,4,6-trichlorophenol]
PCP hydroxylase [1]; [8]
  NADPH /product: 1.5^b
  NADPH disappearance: 0.0048 ± 0.003^b s^−1
  Product appearance: 0.0033 ± 0.0002^b s^−1
PCP hydroxylase [2]
  H2O2 appearance: 0.0012 ± 0.0002 s⁻¹

## Oc1c(Cl)c(Cl)cc(Cl)c1Cl [TCP, 2,3,5,6-tetrachlorophenol]
PCP hydroxylase [3]; no β-ME, 25 μM ascorbate
  TCHQ, reaction components after 1 min incubation at room temperature: 78 ± 11
  TCP, reaction components after 1 min incubation at room temperature: 10 ± 1
PCP hydroxylase [3]; β-ME 6, 25 μM ascorbate
  TCHQ, reaction components after 1 min incubation at room temperature: 75 ± 8
  TCP, reaction components after 1 min incubation at room temperature: 10 ± 1
  THTH, reaction components after 1 min incubation at room temperature: 9 ± 1
PCP hydroxylase [4]
  Dissociation constants (in words): low micromolar range
PCP hydroxylase [5]
  Hill coefficient nH: 2
PCP hydroxylase [1]
  NADPH /product: 1.5
  NADPH disappearance: 0.111 ± 0.018 s⁻¹
  Product appearance: 0.076 ± 0.008 s⁻¹
PCP hydroxylase [2]
  H2O2 appearance: 0.0132 ± 0.008 s⁻¹

## Oc1c(Cl)cccc1Cl [2,6-DCP, 2,6-dichlorophenol]
PCP hydroxylase [1]
  NADPH /product: 0.9
  NADPH disappearance: 0.051 ± 0.004 s⁻¹
  Product appearance: 0.060 ± 0.002 s⁻¹
  extent of uncoupling (in words): no uncoupling
PCP hydroxylase [2]
  H2O2 appearance: 0.0011 ± 0.0002 s⁻¹

## Oc1c(Cl)c(Cl)c(O)c(Cl)c1Cl [TCHQ, tetrachlorohydroquinone]
PCP hydroxylase [3]; incubation with the enzyme in the presence of NADPH and β-ME for one minute
  conversion to THTH: 23%
PCP hydroxylase [3]; β-ME 6, 25 μM ascorbate
  TCHQ, reaction components after 1 min incubation at room temperature: 77 ± 2
  THTH, reaction components after 1 min incubation at room temperature: 23 ± 2
PCP hydroxylase [4]
  Dissociation constants (in words): low micromolar range
PCP hydroxylase [5]; 6 mM β-ME
  concentration above which substrate inhibition is seen: > 40 µM
PCP hydroxylase [5]
  kcat for hydroxylation reaction: > 0.015^a,b s^−1
PCP hydroxylase [1]; in the presence of 6 mM β-ME
  NADPH /product: 6.3^c
  NADPH disappearance: 0.030 ± 0.003^c s^−1
  Product appearance: 0.0048 ± 0.0004^c s^−1
PCP hydroxylase [2]
  H2O2 appearance: 0.035 ± 0.005 s⁻¹

## Oc1ccc(Cl)c(Cl)c1 [3,4-DCP]
PCP hydroxylase [1]
  NADPH disappearance: 0.0045 ± 0.0010 s⁻¹
  Product appearance: none
  extent of uncoupling (in words): complete uncoupling

## Oc1c(Cl)c(Cl)c(Cl)c(Cl)c1Cl [PCP, pentachlorophenol]
PCP hydroxylase [3]; no β-ME, 25 μM ascorbate
  PCP, reaction components after 1 min incubation at room temperature: 75 ± 1
  TCHQ, reaction components after 1 min incubation at room temperature: 18 ± 1
PCP hydroxylase [3]; β-ME 6, 25 μM ascorbate
  PCP, reaction components after 1 min incubation at room temperature: 70 ± 2
  THTH, reaction components after 1 min incubation at room temperature: 28 ± 2
PCP hydroxylase [5]
  kcat for hydroxylation reaction: 0.024 s^−1 and 0.024 ± 0.002^a,b s^−1
PCP hydroxylase [1]; [8]
  NADPH /product: 1.3^b
  NADPH disappearance: 0.025 ± 0.001^b s^−1
  Product appearance: 0.020 ± 0.003^b s^−1
PCP hydroxylase [2]
  H2O2 appearance: 0.0070 ± 0.0009 s⁻¹
PCP hydroxylase [6]
  NADPH consumed for each PCP consumed: 2 equivalents
  O2 consumed for each PCP consumed: 1.4 equivalents
[7]
  pKa: 4.5

B1: His6-tagged PCP hydroxylase (pentachlorophenol hydroxylase, PcpB) (enzyme, Sphingobium chlorophenolicum, UniProt P42535 1-538, looked up)
chain: T1 sequence (P42535 1-538)
SEC
  stoichiometry N: 2
